# Assay outcomes as filed in PubChem.
# MBD2 DNA inh: inhibitors of MBD2 binding to methylated DNA, primary screen, biochemical, TR-FRET, DNA-binding domain, human | hit rate 0.31% among 370,000 | MBD2 binding to methylated oligonucleotide | inhibition, % at 4.4 µM; in the data active = inhibition above about 13%
# Target sequence (Q9UBB5 whole entry, looked up, the tested form may be a part): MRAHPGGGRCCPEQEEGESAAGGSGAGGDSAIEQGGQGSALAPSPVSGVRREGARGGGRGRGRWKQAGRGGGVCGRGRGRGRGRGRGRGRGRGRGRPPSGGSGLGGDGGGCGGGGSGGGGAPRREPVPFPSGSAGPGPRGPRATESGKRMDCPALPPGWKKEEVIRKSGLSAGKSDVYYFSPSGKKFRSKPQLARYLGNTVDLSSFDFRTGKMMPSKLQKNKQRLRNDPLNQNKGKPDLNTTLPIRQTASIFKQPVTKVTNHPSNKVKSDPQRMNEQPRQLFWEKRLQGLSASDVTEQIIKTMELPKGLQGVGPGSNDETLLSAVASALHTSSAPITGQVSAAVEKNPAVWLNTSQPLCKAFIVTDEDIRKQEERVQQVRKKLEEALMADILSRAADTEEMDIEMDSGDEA
# LEDGF integ inh: blockers of LEDGF/p75-dependent integrase strand transfer – biochemical, TR-FRET, high throughput, primary screen; HIV-1 integrase (with human LEDGF/p75); TR-FRET IN-LEDGF/p75 DNA integration, Eu/Cy5; inhibition, % at 3.7 µM; hit rate 0.64% among 370,000; AID 743269, 2014;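 active = inhibition above the screen-wide mean plus 3 SD, cut at about 13% in these data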;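 note: signal is the Cy5 over europium emission ratio at 671 and 618 nm; 0% = plate median of compound wells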
# UHRF1 MBD2 ctr: UHRF1 methylated DNA binding inhibitors, primary screen, counter-screen for MBD2 inhibitor project, biochemical, TR-FRET, human UHRF1, single concentration | UHRF1 binding to methylated oligo | inhibition, % at 4.4 µM | hit rate 0.75% among 370,000; in the data active = inhibition above about 21%;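 note: UHRF1 SRA domain binding a hemimethylated CpG hairpin DNA probe; 0% = median of test compound wells and 100% = reference inhibitor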
# TDP2 absorb: human TDP2 enzyme inhibitors, primary screen, biochemical, epi absorbance, recombinant enzyme | inhibition, % at 12.8 µM | T5PNP hydrolysis, p-nitrophenol absorbance 415 nm | Tyrosyl-DNA phosphodiesterase 2 (Homo sapiens), O95551 | hit rate 0.34% among 370,000;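 active = inhibition above the mean of all tested compounds plus 3 SD, set per campaign, cut at about 25% in these data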;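 note: 0% = DMSO with enzyme and 100% = buffer with substrate but no TDP2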
#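 Read-out basis: percent inhibition. System: recombinant human TDP2. Buffer or medium: Mg2+-containing Tris-HCl buffer, pH 7.5. Repeats: single replicate. Timing: reaction 2 h, 37 °C. Benchmarks: high control without enzyme, low control DMSO plus TDP2. Probe or stimulus: 5 mM T5PNP. Doses: 12.8 µM only. Measured by: epi absorbance of p-nitrophenol freed from T5PNP by hydrolysis.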
# CASP6 VEID inh: human caspase-6 inhibitors, primary screen, biochemical, VEID-R110 fluorescence, single point, set 2; purified caspase-6, Z-VEID-R110 cleavage fluorescence; P55212; inhibition, % at 12.5 µM; hit rate 0.53% among 350,000; AID 686996, 2013;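 active = mean inhibition across replicates at least about 35%, with every replicate also reaching that limit, limit read from the data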;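 note: 0% = median of neutral control wells and 100% = no fluorescence left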
# NSD2 HMT inh: NSD2 histone methyltransferase inhibitors, primary screen, biochemical, AlphaScreen, single concentration, set 2; Histone-lysine N-methyltransferase NSD2 (Homo sapiens), O96028; NSD2 peptide methylation, 120 min; inhibition, % at 12.5 µM; hit rate 0.54% among 310,000; in the data active = inhibition above about 50%
# Numbers without * were called inactive; / = no result shown. Most compounds without a hit are left out; they make up all but 1.8% or so of the library.
SMILES,MBD2 DNA inh,LEDGF integ inh,UHRF1 MBD2 ctr,TDP2 absorb,CASP6 VEID inh,NSD2 HMT inh
O=C(CSc1nnnn1C1CCCC1)N1CCCc2ccccc21,10,6,29*,8,/,-3
C[C@@H]1CN([C@H](C)CO)C(=O)c2cc(NC(=O)NC3CCCCC3)ccc2O[C@@H](C)CCCCO[C@@H]1CN(C)C(=O)C1CCCCC1,/,/,/,/,0,/
CCOC(=O)c1c(N)sc(C(O)(C(F)(F)F)C(F)(F)F)c1-c1ccc(OC)cc1OC,-3,-5,25*,-4,2,8
O=C(O)CSCCc1ccccn1,10,2,21*,6,/,0
COC(=O)c1ccc2nc(C3CCCCC3)c(Cc3ccc(C)cc3)n2c1,11,-3,23*,-3,3,/
CC(C)C#Cc1cnc2c(c1)C(=O)N([C@@H](C)CO)C[C@@H](C)[C@H](CN(C)Cc1cncnc1)O2,/,/,/,/,1,/
C[C@H](CO)N1C[C@H](C)[C@H](CN(C)C(=O)Nc2cccc3ccccc23)Oc2ncc(C#CCC3CCCC3)cc2C1=O,/,/,/,/,0,/
COc1ccc(CCn2c(N)c(C(=O)NCc3ccco3)c3nc4ccccc4nc32)cc1,-7,4,-9,9,-4,-4
CCCc1nc2ccc(C)cn2c1Cc1ccccc1OC,10,-1,22*,1,0,/
C[C@@H]1CN([C@H](C)CO)C(=O)c2cc(C3=CCCC3)cnc2O[C@@H]1CN(C)Cc1cccc(F)c1,/,/,/,/,0,/
CC(C)CNC(=S)N1CCC(NC(=O)c2ccco2)CC1,2,-4,23*,-3,-6,-1
Cc1ccc(-c2nc3ccc(Cl)cn3c2Cc2ccsc2)cc1,0,-2,3,6,37*,/
CCOc1ccccc1N1CCN(Cc2ccc(OC)c(OC)c2)CC1,2,-2,23*,13,/,1
COc1cccc(CNC(=O)CCn2ccc3cc(S(=O)(=O)N4CCCC4)ccc32)c1,-5,-1,0,3,70*,-1
CCCC(=O)N/C(N)=N/c1nc(C)c2ccccc2n1,-1,-3,34*,-12,1,0
O=C(CSc1ccc2c(c1)OCCO2)NCc1ccccc1,-1,1,7,4,38*,-1
Cc1cnc(CN(C)Cc2c(C(=O)N3CCCCCCC3)nc3ccc(Cl)cn23)[nH]1,-2,0,-1,-13,10,3
C[C@@H]1CN([C@@H](C)CO)C(=O)c2cc(NC(=O)C3CCCCC3)ccc2O[C@@H](C)CCCCO[C@H]1CN(C)C(=O)NC1CCCCC1,/,/,/,/,1,/
Cc1ccc(O)c(NC(=S)NC(=O)/C=C/c2ccco2)c1,2,4,-4,9,23,18
O=C(CN1CCOCC1)N[C@H]1CC[C@@H](CCn2cc(C3CCCC3)nn2)O[C@H]1CO,/,/,/,/,6,/
CO[C@H]1CN(C)C(=O)c2cc(NS(=O)(=O)CC(F)(F)F)ccc2OC[C@H](C)N(Cc2nccs2)C[C@H]1C,/,/,/,/,-3,/
CCCn1c(CNC(=O)c2ccccc2)nc2ccccc21,-4,-2,-3,-1,/,-4
CN(C)Cc1cc(C(C)(C)C)cc(C(C)(C)C)c1O,-3,3,1,-4,-1,-2
CC(=O)Nc1cccc2cc(S(=O)(=O)O)ccc12,5,-2,6,1,44*,5
Cc1ccc(NC(=O)CSc2nnc(Cn3cnc4ccccc43)o2)cc1,0,-2,21*,13,/,/
SMILES,MBD2 DNA inh,LEDGF integ inh,UHRF1 MBD2 ctr,TDP2 absorb,CASP6 VEID inh,NSD2 HMT inh
O=C(CCCCl)NC1=NN(c2ccccc2)C(=O)C1,-3,0,-8,15,0,2
COc1cccc(-c2nn(-c3ccccc3)cc2C(=O)NCC(=O)O)c1,8,2,22*,6,/,1
c1ccc2[nH]c3cc4ncnc4cc3nc2c1,-12,3,-18,-4,69*,19
COc1ccccc1C(=O)COC(=O)c1cnc(C)cn1,-2,0,2,2,2,-3
Cc1ccc(/C=C2/NC(=O)N(Cc3ccc(Br)cc3)C2=O)o1,5,-2,0,-11,/,0
COc1ccc(NC(=O)Nc2ccc3c(c2)C(=O)N([C@@H](C)CO)C[C@H](C)[C@H](CN(C)C(=O)NC(C)C)OCCCC[C@@H](C)O3)cc1,/,/,/,/,1,/
COc1ccc2[nH]c3c(NCCN4CCCCC4)ncnc3c2c1,/,/,/,/,/,18
CCOC(=O)C1(CC/C(C)=N\NC(N)=O)CC(C)OC1=O (centres undefined),6,1,21*,-16,/,3
Oc1c(CN2CCOCC2)cc(CN2CCOCC2)cc1CN1CCOCC1,3,-7,24*,3,-21,-1
CCOc1ccc(Nc2nc(Cc3nnc(SCC(=O)NCC4CCCO4)n3C)cs2)cc1 (centres undefined),-5,-6,3,-3,37*,3
COCC(=O)Nc1ccc2c(c1)OC[C@H](C)N(Cc1cc(F)ccc1F)C[C@@H](C)[C@H](OC)CN(C)C2=O,/,/,/,/,-1,/
CC1=C(C(=O)N(C)C)CC(CC(=O)NCc2cccs2)C(=O)N1Cc1ccc(F)cc1 (centres undefined),8,-1,24*,10,/,/
C[C@@H](NC(=O)C[C@H]1CC[C@H]2[C@@H](COc3ccc(NS(=O)(=O)c4ccc(Cl)cc4)cc3C(=O)N2C)O1)c1ccccc1,/,/,/,/,-2,/
O=C(NCCc1ccccc1)C1=COCCO1,0,-5,-2,3,6,0
COc1ccc2c(c1)c(=O)oc1cc(OCC(=O)NC3CC3)ccc12,-4,-2,2,10,/,-1
O=S(=O)(NCc1cccnc1)c1ccc(Cl)cc1,2,4,5,5,47*,1
O=C(Cc1cccs1)N(c1ccc(F)cc1)C1(C(=O)NC2CCCCC2)CCCC1,4,0,27*,4,1,-2
COc1ccc(C(=O)NC2CCN(C(=S)Nc3ccc(C)cc3)CC2)cc1,0,4,2,-5,-3,1
Cc1noc(C)c1S(=O)(=O)Nc1ccc2c(c1)C(=O)N([C@H](C)CO)C[C@@H](C)[C@@H](CN(C)Cc1ccc(Oc3ccccc3)cc1)O2,/,/,/,/,1,/
CC(=O)Nc1ccc2oc(-c3ccccc3)nc2c1,2,-3,23*,4,1,-1
